Laboratory results reported in ChEMBL document CHEMBL1155250, “Novel 1-aminoethyl-3-arylsulfonyl-1H-pyrrolo[2,3-b]pyridines are potent 5-HT(6) agonists” (Bioorg Med Chem, 2009).

Tests used:
[1] = biological target: T1, 5-hydroxytryptamine receptor 6 (Homo sapiens, UniProt P50406); assay: Agonist activity at human cloned 5HT6 receptor expressed in HeLa cells assessed as induction of adenylyl cyclase activity by RIA relative to serotonin; type: functional, cell-based
Procedure, shortened: (§1)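 Transfected HeLa cells expressing human 5-HT6 were washed with Krebs buffer and preincubated 5 min at 37 °C in Krebs with 500 µM IBMX. They were then stimulated 10 min at 37 °C with compound over 0.1–10000 nM. Agonist potency came from concentration–response curves, and percent efficacy was taken relative to a serotonin maximal response.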

[2] = biological target: T1, 5-hydroxytryptamine receptor 6; assay: Agonist activity at human cloned 5HT6 receptor expressed in HeLa cells assessed as induction of adenylyl cyclase activity by RIA; type: functional, cell-based; procedure, shortened: as §1
[3] = biological target: T1, 5-hydroxytryptamine receptor 6; assay: Displacement of [3H]LSD from human cloned 5HT6 receptor expressed in HeLa cells; type: cell-based
Procedure, shortened: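 Radioligand binding used human 5-HT6 receptor stably expressed in HeLa cells with [3H]LSD as the radioligand. Affinity is reported as Ki.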

[4] = biological target: T1, 5-hydroxytryptamine receptor 6; assay: Antagonist activity at human cloned 5HT6 receptor expressed in HeLa cells assessed as inhibition of adenylyl cyclase activity by RIA; type: functional, cell-based
[5] = biological target: T1, 5-hydroxytryptamine receptor 6; assay: Antagonist activity at human cloned 5HT6 receptor expressed in HeLa cells assessed as inhibition of adenylyl cyclase activity by RIA relative to serotonin; type: functional, cell-based
D(2) dopamine receptor = D(2) dopamine receptor (Homo sapiens, UniProt P14416); assay: Displacement of [3H]spiperone from human cloned dopamine D2 receptor expressed in CHO-K1 cells; type: cell-based
Chain of D(2) dopamine receptor (P14416 whole entry): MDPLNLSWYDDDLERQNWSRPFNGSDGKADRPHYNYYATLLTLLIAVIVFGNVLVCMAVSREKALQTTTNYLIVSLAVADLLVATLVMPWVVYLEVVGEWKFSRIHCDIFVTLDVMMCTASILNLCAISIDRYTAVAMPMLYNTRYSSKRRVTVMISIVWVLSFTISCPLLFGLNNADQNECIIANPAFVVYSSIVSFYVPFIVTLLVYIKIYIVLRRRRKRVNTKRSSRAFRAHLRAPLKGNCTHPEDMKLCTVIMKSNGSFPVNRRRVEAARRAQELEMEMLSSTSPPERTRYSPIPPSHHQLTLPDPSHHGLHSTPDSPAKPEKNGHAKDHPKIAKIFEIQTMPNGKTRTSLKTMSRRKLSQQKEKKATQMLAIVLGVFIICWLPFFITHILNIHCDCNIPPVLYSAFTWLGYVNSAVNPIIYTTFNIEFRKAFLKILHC
Procedure, shortened: (§2)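 Binding selectivity used stably expressed human receptors, 5-HT in CHO cells and dopamine in CHO-K1. Radioligands: [125I]DOI for 5-HT2A (agonist radioligand), [3H]-5-HT for 5-HT2C, [3H]LSD for 5-HT7, [3H]spiperone for D2, D3 and D4. Values are IC50 in nM.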

Homo sapiens [6] = organism: Homo sapiens; assay: Selectivity ratio of IC50 for human cloned 5HT7 receptor to human cloned 5HT6 receptor
D(4) dopamine receptor = biological target: T2, D(4) dopamine receptor (Homo sapiens, UniProt P21917); assay: Displacement of [3H]spiperone from human cloned dopamine D4 receptor expressed in CHO-K1 cells; type: cell-based; procedure, shortened: as §2
T2 sequence (P21917 whole entry): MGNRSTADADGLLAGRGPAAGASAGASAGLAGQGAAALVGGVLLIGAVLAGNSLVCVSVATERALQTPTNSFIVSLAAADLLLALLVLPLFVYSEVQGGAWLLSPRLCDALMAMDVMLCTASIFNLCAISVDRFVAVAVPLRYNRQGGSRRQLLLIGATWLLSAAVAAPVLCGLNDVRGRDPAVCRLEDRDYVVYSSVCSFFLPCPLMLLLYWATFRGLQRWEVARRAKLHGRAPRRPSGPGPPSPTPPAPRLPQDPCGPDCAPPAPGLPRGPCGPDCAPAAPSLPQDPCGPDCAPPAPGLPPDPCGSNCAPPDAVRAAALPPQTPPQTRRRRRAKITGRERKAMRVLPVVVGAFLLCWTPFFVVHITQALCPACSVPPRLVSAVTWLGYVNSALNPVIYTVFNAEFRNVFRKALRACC

D(3) dopamine receptor = D(3) dopamine receptor (Homo sapiens, UniProt P35462); assay: Displacement of [3H]spiperone from human cloned dopamine D3 receptor expressed in CHO-K1 cells; type: cell-based; procedure, shortened: as §2
Chain of D(3) dopamine receptor (P35462 whole entry): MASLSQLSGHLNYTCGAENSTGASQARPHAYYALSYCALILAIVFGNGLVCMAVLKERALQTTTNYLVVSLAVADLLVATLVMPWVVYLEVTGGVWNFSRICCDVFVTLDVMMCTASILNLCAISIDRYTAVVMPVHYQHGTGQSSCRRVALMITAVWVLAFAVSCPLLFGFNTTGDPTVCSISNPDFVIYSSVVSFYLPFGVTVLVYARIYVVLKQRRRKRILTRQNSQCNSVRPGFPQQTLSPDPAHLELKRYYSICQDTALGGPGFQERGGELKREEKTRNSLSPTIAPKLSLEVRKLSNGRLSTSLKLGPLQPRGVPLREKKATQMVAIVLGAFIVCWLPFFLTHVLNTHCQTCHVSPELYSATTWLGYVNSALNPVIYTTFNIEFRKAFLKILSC

Homo sapiens [7] = organism: Homo sapiens; assay: Selectivity ratio of IC50 for human cloned dopamine D4 receptor to human cloned 5HT6 receptor
Homo sapiens [8] = organism: Homo sapiens; assay: Selectivity ratio of IC50 for human cloned 5HT1D receptor to human cloned 5HT6 receptor
Homo sapiens [9] = organism: Homo sapiens; assay: Selectivity ratio of IC50 for human cloned 5HT1F receptor to human cloned 5HT6 receptor
[10] = biological target: 5-hydroxytryptamine receptor 1D (Homo sapiens) (UniProt P28221); assay: Displacement of [3H]5-HT from human cloned 5HT1D receptor expressed in CHO cells at 1 uM; type: cell-based
Chain of 5-hydroxytryptamine receptor 1D (Homo sapiens) (P28221 whole entry): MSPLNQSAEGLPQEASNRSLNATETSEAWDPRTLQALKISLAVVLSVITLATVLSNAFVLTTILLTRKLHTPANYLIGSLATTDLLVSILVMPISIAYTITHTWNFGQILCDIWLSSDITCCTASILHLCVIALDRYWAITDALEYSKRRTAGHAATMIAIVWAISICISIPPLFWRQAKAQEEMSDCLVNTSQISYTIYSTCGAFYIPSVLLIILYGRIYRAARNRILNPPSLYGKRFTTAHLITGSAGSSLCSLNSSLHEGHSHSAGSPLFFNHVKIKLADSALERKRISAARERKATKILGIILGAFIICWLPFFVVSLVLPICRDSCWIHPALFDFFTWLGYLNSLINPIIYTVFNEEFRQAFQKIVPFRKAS
Procedure, shortened: (§3)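 Human 5-HT1B, 5-HT1D and 5-HT1F receptors were stably expressed in CHO cells and labelled with [3H]-5-HT. Results are given as percent inhibition at a single 1 µM concentration.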

[11] = biological target: 5-hydroxytryptamine receptor 7 (Homo sapiens, UniProt P34969); assay: Displacement of [3H]LSD from human cloned 5HT7 receptor expressed in CHO cells; type: cell-based; procedure, shortened: as §2
Chain of 5-hydroxytryptamine receptor 7 (P34969 whole entry): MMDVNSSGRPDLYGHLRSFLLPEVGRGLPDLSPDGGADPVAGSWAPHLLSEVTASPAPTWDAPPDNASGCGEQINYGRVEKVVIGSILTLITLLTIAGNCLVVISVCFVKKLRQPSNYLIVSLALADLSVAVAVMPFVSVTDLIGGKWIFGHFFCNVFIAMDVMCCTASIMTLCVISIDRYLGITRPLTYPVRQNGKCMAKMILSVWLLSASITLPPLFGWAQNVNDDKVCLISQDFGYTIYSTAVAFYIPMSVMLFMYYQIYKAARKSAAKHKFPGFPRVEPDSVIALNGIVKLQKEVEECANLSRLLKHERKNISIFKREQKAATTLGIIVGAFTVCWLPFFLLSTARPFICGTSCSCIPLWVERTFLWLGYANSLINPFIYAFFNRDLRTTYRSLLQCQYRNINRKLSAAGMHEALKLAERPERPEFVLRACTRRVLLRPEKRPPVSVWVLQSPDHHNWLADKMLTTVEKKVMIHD

[12] = biological target: 5-hydroxytryptamine receptor 1B (Homo sapiens) (UniProt P28222); assay: Displacement of [3H]5-HT from human cloned 5HT1B receptor expressed in CHO cells at 1 uM; type: cell-based; procedure, shortened: as §3
Chain of 5-hydroxytryptamine receptor 1B (Homo sapiens) (P28222 whole entry): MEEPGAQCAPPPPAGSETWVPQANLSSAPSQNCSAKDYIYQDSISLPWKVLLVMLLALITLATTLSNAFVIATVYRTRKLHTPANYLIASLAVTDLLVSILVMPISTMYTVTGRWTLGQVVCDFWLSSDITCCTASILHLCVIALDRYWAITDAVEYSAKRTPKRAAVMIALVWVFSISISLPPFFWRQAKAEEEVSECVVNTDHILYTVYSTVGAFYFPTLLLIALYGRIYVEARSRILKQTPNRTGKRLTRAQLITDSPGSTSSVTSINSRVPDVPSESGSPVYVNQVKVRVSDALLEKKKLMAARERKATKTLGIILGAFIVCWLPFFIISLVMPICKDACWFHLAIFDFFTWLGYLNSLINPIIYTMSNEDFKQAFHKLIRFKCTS

Homo sapiens [13] = organism: Homo sapiens; assay: Selectivity ratio of IC50 for human cloned dopamine D3 receptor to human cloned 5HT6 receptor
Homo sapiens [14] = organism: Homo sapiens; assay: Selectivity ratio of IC50 for human cloned dopamine D2 receptor to human cloned 5HT6 receptor
[15] = biological target: T3, 5-hydroxytryptamine receptor 2C (Homo sapiens, UniProt P28335); assay: Displacement of [3H]5-HT from human cloned 5HT2C receptor expressed in CHO cells; type: cell-based; procedure, shortened: as §2
T3 sequence (P28335 whole entry): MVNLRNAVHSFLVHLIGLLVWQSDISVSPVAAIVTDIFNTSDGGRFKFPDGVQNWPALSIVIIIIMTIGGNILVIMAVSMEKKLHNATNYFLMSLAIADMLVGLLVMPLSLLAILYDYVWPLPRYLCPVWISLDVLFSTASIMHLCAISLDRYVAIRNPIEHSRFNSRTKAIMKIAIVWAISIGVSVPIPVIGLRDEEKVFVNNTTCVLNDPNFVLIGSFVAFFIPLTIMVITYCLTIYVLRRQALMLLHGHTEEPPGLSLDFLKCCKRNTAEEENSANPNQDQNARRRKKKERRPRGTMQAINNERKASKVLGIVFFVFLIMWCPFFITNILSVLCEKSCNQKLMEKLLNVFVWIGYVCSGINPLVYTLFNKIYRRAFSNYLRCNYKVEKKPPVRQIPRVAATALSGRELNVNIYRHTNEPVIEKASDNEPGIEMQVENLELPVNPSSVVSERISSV

Homo sapiens [16] = organism: Homo sapiens; assay: Selectivity ratio of IC50 for human cloned 5HT1B receptor to human cloned 5HT6 receptor
[17] = biological target: 5-hydroxytryptamine receptor 2A (Homo sapiens, UniProt P28223); assay: Displacement of [125I]DOI from human cloned 5HT2A receptor expressed in CHO cells; type: cell-based; procedure, shortened: as §2
Chain of 5-hydroxytryptamine receptor 2A (P28223 whole entry): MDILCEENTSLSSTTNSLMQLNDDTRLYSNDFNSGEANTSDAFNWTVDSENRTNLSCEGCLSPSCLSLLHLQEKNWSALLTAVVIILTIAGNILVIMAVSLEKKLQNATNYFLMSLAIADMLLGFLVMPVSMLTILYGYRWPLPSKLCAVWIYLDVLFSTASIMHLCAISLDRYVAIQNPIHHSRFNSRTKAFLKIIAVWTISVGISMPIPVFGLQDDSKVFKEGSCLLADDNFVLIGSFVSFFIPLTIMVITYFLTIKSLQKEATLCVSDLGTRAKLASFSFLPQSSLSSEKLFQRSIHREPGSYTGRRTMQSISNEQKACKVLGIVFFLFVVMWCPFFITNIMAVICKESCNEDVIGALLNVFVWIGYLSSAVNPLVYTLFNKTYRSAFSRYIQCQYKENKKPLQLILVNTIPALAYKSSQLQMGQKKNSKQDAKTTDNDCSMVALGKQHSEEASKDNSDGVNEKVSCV

Homo sapiens [18] = organism: Homo sapiens; assay: Selectivity ratio of IC50 for human cloned 5HT2A receptor to human cloned 5HT6 receptor
Homo sapiens [19] = organism: Homo sapiens; assay: Selectivity ratio of IC50 for human cloned 5HT2C receptor to human cloned 5HT6 receptor
[20] = biological target: T4, 5-hydroxytryptamine receptor 1F (Homo sapiens) (UniProt P30939); assay: Displacement of [3H]5-HT from human cloned 5HT1F receptor expressed in CHO cells at 1 uM; type: cell-based; procedure, shortened: as §3
T4 sequence (whole entry): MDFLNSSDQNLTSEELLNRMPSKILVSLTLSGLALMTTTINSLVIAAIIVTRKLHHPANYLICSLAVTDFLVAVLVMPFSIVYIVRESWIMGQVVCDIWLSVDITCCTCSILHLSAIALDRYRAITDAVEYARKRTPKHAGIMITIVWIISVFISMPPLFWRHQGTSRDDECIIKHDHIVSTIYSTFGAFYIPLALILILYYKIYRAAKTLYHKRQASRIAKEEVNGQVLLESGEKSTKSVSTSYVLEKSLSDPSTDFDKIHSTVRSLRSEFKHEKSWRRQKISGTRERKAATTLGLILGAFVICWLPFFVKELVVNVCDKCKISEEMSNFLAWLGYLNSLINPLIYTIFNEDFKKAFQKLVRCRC

T1 sequence (P50406 whole entry): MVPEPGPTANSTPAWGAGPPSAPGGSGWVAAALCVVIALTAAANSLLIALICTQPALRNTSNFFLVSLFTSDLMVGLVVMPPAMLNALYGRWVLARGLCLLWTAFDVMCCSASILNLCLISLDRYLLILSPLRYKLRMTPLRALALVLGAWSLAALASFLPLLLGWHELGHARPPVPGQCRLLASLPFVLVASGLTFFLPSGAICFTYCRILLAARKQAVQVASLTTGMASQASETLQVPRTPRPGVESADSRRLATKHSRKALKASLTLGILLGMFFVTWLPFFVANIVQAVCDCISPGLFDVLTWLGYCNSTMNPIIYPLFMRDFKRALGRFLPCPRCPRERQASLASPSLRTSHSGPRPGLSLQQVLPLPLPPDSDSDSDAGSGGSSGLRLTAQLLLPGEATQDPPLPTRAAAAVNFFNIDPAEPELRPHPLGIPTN

Structure (SMILES)	Emax [1]	EC50 [2]	Ki [3]	also measured
NCCn1cc(S(=O)(=O)c2ccc(F)cc2)c2cccnc21	100%	166 nM	–	–
CN(C)CCn1cc(S(=O)(=O)c2cc(Cl)cc(Cl)c2)c2cccnc21	80%	28 nM	4.3 nM	–
CN(C)CCn1cc(S(=O)(=O)c2cc(Cl)ccc2Cl)c2cccnc21	–	–	11.7 nM	IC50 [4]: 15 nM; Imax [5]: 97%
Cc1c(S(=O)(=O)c2ccccc2)c2cccnc2n1CCN(C)C	100%	47 nM	4.7 nM	–
NCCn1cc(S(=O)(=O)c2ccccc2)c2cccnc21	100%	27 nM	5.5 nM	IC50 (D(2) dopamine receptor): > 5 µM; Ratio IC50 (Homo sapiens [6]): > 50; IC50 (D(4) dopamine receptor): > 5 µM; IC50 (D(3) dopamine receptor): > 5 µM; Ratio IC50 (Homo sapiens [7]): > 50; Ratio IC50 (Homo sapiens [8]): > 50; Ratio IC50 (Homo sapiens [9]): > 50; inhibition [10]: 16%; IC50 [11]: > 5000 nM; inhibition [12]: 11%; Ratio IC50 (Homo sapiens [13]): > 50; Ratio IC50 (Homo sapiens [14]): > 50; IC50 [15]: > 5000 nM; Ratio IC50 (Homo sapiens [16]): > 50; IC50 [17]: > 5000 nM; Ratio IC50 (Homo sapiens [18]): > 50; Ratio IC50 (Homo sapiens [19]): > 50; inhibition [20]: 14%
CN(C)CCn1cc(S(=O)(=O)c2ccccc2)c2ccccc21	63%	366 nM	–	–
CN(C)CCn1cc(S(=O)(=O)c2ccc(F)cc2)c2cccnc21	84%	30 nM	45 nM	–
CN(C)CCn1cc(S(=O)(=O)c2cccc3ccccc23)c2cccnc21	63%	51 nM	–	IC50 (D(2) dopamine receptor): > 5 µM; Ratio IC50 (Homo sapiens [6]): > 50; IC50 (D(4) dopamine receptor): > 5 µM; IC50 (D(3) dopamine receptor): 1.56 µM; Ratio IC50 (Homo sapiens [7]): > 50; Ratio IC50 (Homo sapiens [8]): > 50; Ratio IC50 (Homo sapiens [9]): > 50; inhibition [10]: 0%; IC50 [11]: 511 nM; inhibition [12]: 40%; Ratio IC50 (Homo sapiens [13]): > 50; Ratio IC50 (Homo sapiens [14]): > 50; IC50 [15]: 1140 nM; Ratio IC50 (Homo sapiens [16]): > 50; IC50 [17]: 938 nM; Ratio IC50 (Homo sapiens [18]): > 50; Ratio IC50 (Homo sapiens [19]): > 50; inhibition [20]: 10%
NCCn1cc(S(=O)(=O)c2cccc(Cl)c2)c2cccnc21	94%	18 nM	2 nM	IC50 (D(2) dopamine receptor): > 5 µM; IC50 (D(4) dopamine receptor): > 5 µM; IC50 (D(3) dopamine receptor): > 5 µM; IC50 [11]: 1360 nM; IC50 [15]: 44 nM; IC50 [17]: 11 nM
NCCn1cc(S(=O)(=O)c2cc(Cl)cc(Cl)c2)c2cccnc21	65%	35 nM	2.9 nM	–
CNCCn1cc(S(=O)(=O)c2cccc(F)c2)c2cccnc21	–	–	–	IC50 [4]: 6.2 nM; Imax [5]: 93%
CN(C)CCn1cc(S(=O)(=O)c2ccc(Cl)s2)c2cccnc21	93%	32 nM	3.3 nM	–
NCCn1cc(S(=O)(=O)c2cccc(F)c2)c2cccnc21	100%	24 nM	4.7 nM	–
NCCn1cc(S(=O)(=O)c2ccccc2)c2ccccc21	67%	178 nM	–	–
NCCn1cc(S(=O)(=O)c2cccc(C(F)(F)F)c2)c2cccnc21	83%	110 nM	2.1 nM	–
NCCn1cc(S(=O)(=O)c2cccc3ccccc23)c2cccnc21	65%	63 nM	1.6 nM	–
CN(C)CCn1cc(S(=O)(=O)c2c(Cl)nc3sccn23)c2cccnc21	71%	120 nM	0.9 nM	–
CN(C)CCn1cc(S(=O)(=O)c2c(Cl)cccc2Cl)c2cccnc21	66%	31 nM	–	–
NCCn1cc(S(=O)(=O)c2ccccc2C(F)(F)F)c2cccnc21	97%	85 nM	2.1 nM	–
CN(C)CCn1cc(S(=O)(=O)c2cccs2)c2cccnc21	74%	154 nM	–	–
CNCCn1cc(S(=O)(=O)c2c(Cl)nc3sccn23)c2cccnc21	–	–	0.9 nM	IC50 [4]: 5.4 nM; Imax [5]: 89%
CNCCn1cc(S(=O)(=O)c2cccc(Cl)c2)c2cccnc21	–	–	–	IC50 [4]: 8.3 nM; Imax [5]: 100%
Cc1c(S(=O)(=O)c2ccccc2)c2cccnc2n1CCN	85%	20 nM	4.2 nM	–
CN(C)CCn1cc(S(=O)(=O)c2ccccc2)c2cccnc21	94%	25 nM	–	–
